Data published in ChEMBL document CHEMBL1151705, “Novel azalides derived from 16-membered macrolides. Part II: Isolation of the linear 9-formylcarboxylic acid and its sequential macrocyclization with an amino alcohol or an azidoamine” (2008).
In brackets after ≈: the same amount, converted by molar mass.

Tests used:
Type in all cases: functional
Streptococcus pneumoniae [1] = test: Antimicrobial activity against Streptococcus pneumoniae 8 expressing inducible ermB after 20 hrs by agar dilution method
How it was run: (§1)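 Streptococci, H. influenzae and M. catarrhalis were precultured on blood agar plates. Suspensions of about 10⁶ CFU/ml were inoculated onto sensitivity disk agar supplemented with 5% horse blood and incubated at 37 °C for 20 h. MIC was read as the lowest drug concentration with no visible growth.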

Streptococcus pneumoniae [2] = test: Antimicrobial activity against Streptococcus pneumoniae 9 expressing mefA after 20 hrs by agar dilution method; how it was run: as §1
Streptococcus pneumoniae [3] = test: Antimicrobial activity against Streptococcus pneumoniae 10 expressing mefA after 20 hrs by agar dilution method; how it was run: as §1
Streptococcus pyogenes [4] = test: Antimicrobial activity against drug-susceptible Streptococcus pyogenes 1 after 20 hrs by agar dilution method; how it was run: as §1
Streptococcus pyogenes [5] = test: Antimicrobial activity against Streptococcus pyogenes 2 constitutively expressing ermB after 20 hrs by agar dilution method; how it was run: as §1
Streptococcus pyogenes [6] = test: Antimicrobial activity against Streptococcus pyogenes 3 expressing mefA after 20 hrs by agar dilution method; how it was run: as §1
Moraxella catarrhalis [7] = test: Antimicrobial activity against drug-susceptible Moraxella catarrhalis 1 after 20 hrs by agar dilution method; how it was run: as §1
Moraxella catarrhalis [8] = test: Antimicrobial activity against drug-susceptible Moraxella catarrhalis 2 after 20 hrs by agar dilution method; how it was run: as §1
Haemophilus influenzae [9] = test: Antimicrobial activity against drug-susceptible Haemophilus influenzae 1 after 20 hrs by agar dilution method; how it was run: as §1
Haemophilus influenzae [10] = test: Antimicrobial activity against drug-susceptible Haemophilus influenzae 2 after 20 hrs by agar dilution method; how it was run: as §1
Haemophilus influenzae [11] = test: Antimicrobial activity against drug-susceptible Haemophilus influenzae 3 after 20 hrs by agar dilution method; how it was run: as §1
Haemophilus influenzae [12] = test: Antimicrobial activity against drug-susceptible Haemophilus influenzae 4 after 20 hrs by agar dilution method; how it was run: as §1
Staphylococcus aureus [13] = test: Antimicrobial activity against drug-susceptible Staphylococcus aureus 209P JC-1 after 20 hrs by agar dilution method
How it was run: (§2)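 Agar dilution MIC. S. aureus seed culture was grown in sensitivity test broth. Cell suspension (about 10⁶ CFU/ml) was inoculated onto sensitivity disk agar with 5% horse blood and incubated at 37 °C for 20 h. MIC was the lowest drug concentration that prevented visible growth.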

Staphylococcus aureus [14] = test: Antimicrobial activity against drug-susceptible Staphylococcus aureus 2 after 20 hrs by agar dilution method; how it was run: as §2
Staphylococcus aureus [15] = test: Antimicrobial activity against drug-susceptible Staphylococcus aureus 3 after 20 hrs by agar dilution method; how it was run: as §2
Staphylococcus aureus [16] = test: Antimicrobial activity against Staphylococcus aureus 4 constitutively expressing ermA after 20 hrs by agar dilution method; how it was run: as §2
Staphylococcus aureus [17] = test: Antimicrobial activity against Staphylococcus aureus 5 expressing inducible ermB after 20 hrs by agar dilution method; details: Staphylococcus aureus, 20 h; read-out: MIC; how it was run: as §2
Streptococcus pneumoniae [18] = test: Antimicrobial activity against drug-susceptible Streptococcus pneumoniae DP1 Type1 after 20 hrs by agar dilution method; how it was run: as §1
Streptococcus pneumoniae [19] = test: Antimicrobial activity against drug-susceptible Streptococcus pneumoniae 2 after 20 hrs by agar dilution method; how it was run: as §1
Streptococcus pneumoniae [20] = test: Antimicrobial activity against drug-susceptible Streptococcus pneumoniae 3 after 20 hrs by agar dilution method; how it was run: as §1
Streptococcus pneumoniae [21] = test: Antimicrobial activity against Streptococcus pneumoniae 4 constitutively expressing ermB after 20 hrs by agar dilution method; details: Streptococcus pneumoniae, 20 h; read-out: MIC; how it was run: as §1
Streptococcus pneumoniae [22] = test: Antimicrobial activity against Streptococcus pneumoniae 5 constitutively expressing ermB/mefA after 20 hrs by agar dilution method; details: Streptococcus pneumoniae, 20 h; read-out: MIC; how it was run: as §1
Streptococcus pneumoniae [23] = test: Antimicrobial activity against Streptococcus pneumoniae 6 constitutively expressing ermB after 20 hrs by agar dilution method; details: Streptococcus pneumoniae, 20 h; read-out: MIC; how it was run: as §1
Streptococcus pneumoniae [24] = test: Antimicrobial activity against Streptococcus pneumoniae 7 expressing inducible ermB after 20 hrs by agar dilution method; how it was run: as §1
Staphylococcus aureus [25] = test: Antimicrobial activity against Staphylococcus aureus 6 expressing inducible ermB after 20 hrs by agar dilution method; how it was run: as §2
[26] = Streptococcus pneumoniae, 20 h, read-out: MIC
[27] = Streptococcus pyogenes, 20 h, read-out: MIC
[28] = Moraxella catarrhalis, 20 h, read-out: MIC
[29] = Haemophilus influenzae, 20 h, read-out: MIC
[30] = Staphylococcus aureus, 209P, 20 h, read-out: MIC
[31] = Staphylococcus aureus, 20 h, read-out: MIC

| Structure (SMILES) | MIC (Streptococcus pneumoniae [1]; [26]) | MIC (Streptococcus pneumoniae [2]; [26]) | MIC (Streptococcus pneumoniae [3]; [26]) | MIC (Streptococcus pyogenes [4]; [27]) | MIC (Streptococcus pyogenes [5]) | MIC (Streptococcus pyogenes [6]; [27]) | MIC (Moraxella catarrhalis [7]; [28]) | MIC (Moraxella catarrhalis [8]; [28]) | MIC (Haemophilus influenzae [9]; [29]) | MIC (Haemophilus influenzae [10]; [29]) | MIC (Haemophilus influenzae [11]; [29]) | MIC (Haemophilus influenzae [12]; [29]) | MIC (Staphylococcus aureus [13]; [30]) | MIC (Staphylococcus aureus [14]; [31]) | MIC (Staphylococcus aureus [15]; [31]) | MIC (Staphylococcus aureus [16]) | MIC (Staphylococcus aureus [17]) | MIC (Streptococcus pneumoniae [18]; [26]) | MIC (Streptococcus pneumoniae [19]; [26]) | MIC (Streptococcus pneumoniae [20]; [26]) | further results |
| --- | --- | --- | --- | --- | --- | --- | --- | --- | --- | --- | --- | --- | --- | --- | --- | --- | --- | --- | --- | --- | --- |
| CCOC(=O)[C@H]1[C@H](C)O[C@@H](O[C@H]2[C@H](N(C)C)[C@@H](O)[C@H](O[C@H]3[C@@H](CC=O)C[C@@H](C)[C@@H](O)CN(C)CC(/C=C\Cc4cnc5ccccc5c4)CCOC(=O)C[C@@H](OC(=O)CC)[C@@H]3OC)O[C@@H]2C)C[C@@]1(C)O (stereo partly drawn) | 8 µg/mL (≈ 8.11 µM) | 0.13 µg/mL (≈ 0.132 µM) | 0.13 µg/mL (≈ 0.132 µM) | 0.13 µg/mL (≈ 0.132 µM) | > 64 µg/mL | 0.5 µg/mL (≈ 0.507 µM) | 2 µg/mL (≈ 2.03 µM) | 2 µg/mL (≈ 2.03 µM) | > 64 µg/mL | 8 µg/mL (≈ 8.11 µM) | 16 µg/mL (≈ 16.2 µM) | 16 µg/mL (≈ 16.2 µM) | 0.5 µg/mL (≈ 0.507 µM) | 1 µg/mL (≈ 1.01 µM) | 0.25 µg/mL (≈ 0.253 µM) | > 64 µg/mL | 0.25 µg/mL (≈ 0.253 µM) | 0.06 µg/mL (≈ 0.0608 µM) | 0.25 µg/mL (≈ 0.253 µM) | 0.13 µg/mL (≈ 0.132 µM) | MIC (Streptococcus pneumoniae [21]): > 64 µg/mL; MIC (Streptococcus pneumoniae [22]): > 64 µg/mL; MIC (Streptococcus pneumoniae [23]): > 64 µg/mL; MIC (Streptococcus pneumoniae [24]; [26]): 8 µg/mL (≈ 8.11 µM); MIC (Staphylococcus aureus [25]): 1 µg/mL (≈ 1.01 µM) |
| CCOC(=O)[C@H]1[C@H](C)O[C@@H](O[C@H]2[C@H](N(C)C)[C@@H](O)[C@H](O[C@H]3[C@@H](CC=O)C[C@@H](C)[C@@H](O)CN(C)CCC[C@H](C/C=C/c4ccc5ccccc5c4)OC(=O)C[C@@H](OC(=O)CC)[C@@H]3OC)O[C@@H]2C)C[C@@]1(C)O | 8 µg/mL (≈ 8.12 µM) | 0.13 µg/mL (≈ 0.132 µM) | 0.13 µg/mL (≈ 0.132 µM) | 0.25 µg/mL (≈ 0.254 µM) | 32 µg/mL (≈ 32.5 µM) | 1 µg/mL (≈ 1.01 µM) | 2 µg/mL (≈ 2.03 µM) | 2 µg/mL (≈ 2.03 µM) | 32 µg/mL (≈ 32.5 µM) | 8 µg/mL (≈ 8.12 µM) | 16 µg/mL (≈ 16.2 µM) | 16 µg/mL (≈ 16.2 µM) | 0.5 µg/mL (≈ 0.507 µM) | 2 µg/mL (≈ 2.03 µM) | 0.5 µg/mL (≈ 0.507 µM) | 64 µg/mL (≈ 65 µM) | 0.5 µg/mL (≈ 0.507 µM) | 0.06 µg/mL (≈ 0.0609 µM) | 0.06 µg/mL (≈ 0.0609 µM) | 0.13 µg/mL (≈ 0.132 µM) | MIC (Streptococcus pneumoniae [21]): 32 µg/mL (≈ 32.5 µM); MIC (Streptococcus pneumoniae [22]): 32 µg/mL (≈ 32.5 µM); MIC (Streptococcus pneumoniae [23]): 32 µg/mL (≈ 32.5 µM); MIC (Streptococcus pneumoniae [24]; [26]): 8 µg/mL (≈ 8.12 µM); MIC (Staphylococcus aureus [25]): 1 µg/mL (≈ 1.01 µM) |
| CCOC(=O)[C@H]1[C@H](C)O[C@@H](O[C@H]2[C@H](N(C)C)[C@@H](O)[C@H](O[C@H]3[C@@H](CC=O)C[C@@H](C)[C@@H](O)CN(C)CCC(CCCc4cnc5ccccc5c4)NC(=O)C[C@@H](OC(=O)CC)[C@@H]3OC)O[C@@H]2C)C[C@@]1(C)O (stereo in doubt) |  |  |  |  |  |  |  |  |  |  |  |  |  |  |  |  |  |  |  |  | MIC (Streptococcus pneumoniae [1]): 8 µg/mL (≈ 8.22 µM); MIC (Streptococcus pneumoniae [2]): 0.06 µg/mL (≈ 0.0617 µM); MIC (Streptococcus pneumoniae [3]): 0.06 µg/mL (≈ 0.0617 µM); MIC (Streptococcus pyogenes [4]): 0.25 µg/mL (≈ 0.257 µM); MIC (Streptococcus pyogenes [6]): 1 µg/mL (≈ 1.03 µM); MIC (Moraxella catarrhalis [7]): 8 µg/mL (≈ 8.22 µM); MIC (Moraxella catarrhalis [8]): 4 µg/mL (≈ 4.11 µM); MIC (Haemophilus influenzae [9]): 32 µg/mL (≈ 32.9 µM); MIC (Haemophilus influenzae [10]): 2 µg/mL (≈ 2.06 µM); MIC (Haemophilus influenzae [11]): 8 µg/mL (≈ 8.22 µM); MIC (Haemophilus influenzae [12]): 16 µg/mL (≈ 16.4 µM); MIC (Staphylococcus aureus [13]): 1 µg/mL (≈ 1.03 µM); MIC (Staphylococcus aureus [14]): 2 µg/mL (≈ 2.06 µM); MIC (Staphylococcus aureus [15]): 0.5 µg/mL (≈ 0.514 µM); MIC (Streptococcus pneumoniae [18]): 0.03 µg/mL (≈ 0.0308 µM); MIC (Streptococcus pneumoniae [19]): 0.06 µg/mL (≈ 0.0617 µM); MIC (Streptococcus pneumoniae [20]): 0.06 µg/mL (≈ 0.0617 µM); MIC (Streptococcus pneumoniae [24]): 8 µg/mL (≈ 8.22 µM) |
| CCOC(=O)[C@H]1[C@H](C)O[C@@H](O[C@H]2[C@H](N(C)C)[C@@H](O)[C@H](O[C@H]3[C@@H](CC=O)C[C@@H](C)[C@@H](O)CN(C)CCC[C@H](C/C=C/c4cccc5ccccc45)OC(=O)C[C@@H](OC(=O)CC)[C@@H]3OC)O[C@@H]2C)C[C@@]1(C)O | 2 µg/mL (≈ 2.03 µM) | 0.06 µg/mL (≈ 0.0609 µM) | 0.06 µg/mL (≈ 0.0609 µM) | 0.25 µg/mL (≈ 0.254 µM) | 64 µg/mL (≈ 65 µM) | 1 µg/mL (≈ 1.01 µM) | 2 µg/mL (≈ 2.03 µM) | 2 µg/mL (≈ 2.03 µM) | 64 µg/mL (≈ 65 µM) | 16 µg/mL (≈ 16.2 µM) | 16 µg/mL (≈ 16.2 µM) | 16 µg/mL (≈ 16.2 µM) | 1 µg/mL (≈ 1.01 µM) | 2 µg/mL (≈ 2.03 µM) | 0.5 µg/mL (≈ 0.507 µM) | > 128 µg/mL | 0.5 µg/mL (≈ 0.507 µM) | 0.06 µg/mL (≈ 0.0609 µM) | 0.13 µg/mL (≈ 0.132 µM) | 0.06 µg/mL (≈ 0.0609 µM) | MIC (Streptococcus pneumoniae [21]): 64 µg/mL (≈ 65 µM); MIC (Streptococcus pneumoniae [22]): 64 µg/mL (≈ 65 µM); MIC (Streptococcus pneumoniae [23]): 64 µg/mL (≈ 65 µM); MIC (Streptococcus pneumoniae [24]; [26]): 4 µg/mL (≈ 4.06 µM); MIC (Staphylococcus aureus [25]): 1 µg/mL (≈ 1.01 µM) |
